Hits are enriched below; roughly 4% of the tested compounds scored in any of these assays.
UPR CHOP act – activators of apoptotic arm of unfolded protein response (CHOP); CHO-CHOP luciferase reporter, UPR activation, luminescence; percent of tunicamycin response over DMSO baseline; activation, % at 10 µM; 330,000 tested, 0.34% active; AID 449763;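 active = at 10 µM dose, activation of 40% or more, normalized to positive control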;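 note: 100% = tunicamycin at 10 µg/mL and 0% = DMSO alone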
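Dosing – one dose, 10 µM in 0.5% DMSO · System – CHO-CHOP cells, stable luciferase reporter of PERK-eIF2a-CHOP signalling · Input – 500 cells/well · Control set – tunicamycin 10 µg/mL final as positive, DMSO-only wells as negative · Timing – 6 h compound treatment, 37 °C · Measure – % activation vs tunicamycin · Technique – luminescence read with Steady-Glo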
ABHD5 PLIN5 PPI – inhibitors of human ABHD5-perilipin-5 interaction | 360,000 tested, 0.78% active | Split G. princeps luciferase complementation, luminescence, 4 h | AID 602281 | Q00G26+Q8WTS1 | inhibition, % at 4 µM;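 active = inhibition above the mean inhibition across every tested compound plus 3 SD, cut at about 22% in these data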;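 note: 0% = DMSO only wells and the 100% control is not disclosed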
Exocytosis inh – blocks lytic granule exocytosis; TALL-104 LAMP-1 surface exposure, flow cytometry; cells stimulated with thapsigargin and PMA; inhibition, % at 10 µM; 360,000 tested, 0.66% active;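 active = inhibition above about 55%, limit read from the data; inconclusive = no clear call, values can overlap the other calls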
Mdm2 MdmX PPI – inhibitors of human Mdm2/MdmX interaction; O15151+Q00987; SaOS-2 split-luciferase Mdm2/MdmX complementation, luminescence; inhibition, % at 8 µM; 330,000 tested, 3% active; AID 485346;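 active = inhibition of at least 50% at 8 µM in the primary screen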
XBP1 UPR activ – adaptive UPR (XBP1) activation; CHO-XBP1 luciferase reporter, IRE1-XBP1 UPR activation, luminescence; percent of tunicamycin response, DMSO as zero; activation, % at 20 µM; 330,000 tested, 0.33% active;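 active = versus positive control, 20 µM dose yields 30% or more activation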;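 note: 100% = tunicamycin at 10 µg/mL and 0% = DMSO only wells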
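Signal: luciferase luminescence; Assay system: CHO-XBP1 luciferase reporter cells; Amount: one thousand reporter cells per well; Dosing: 20 µM single concentration, DMSO 1%; Benchmarks: high control tunicamycin 10 µg/mL final, low control DMSO vehicle only; Schedule: 6 h compound exposure at 37 °C, 5% CO2; Evaluation: percent activation relative to tunicamycin reference.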
Mdm2 MdmX conf – confirmation of human Mdm2/MdmX interaction inhibitors; shares compounds with Mdm2 MdmX PPI; Mdm2-MdmX binding, luminescent assay; inhibition, % at 8 µM; 10,000 tested, 55% active; in the data active = inhibition above about 40%
FLuc counter – inhibits full-length luciferase, flagging false Mdm2/MdmX hits; inhibition, % at 8 µM; SaOS-2 full-length luciferase counterscreen, luminescence; shares compounds with Mdm2 MdmX PPI; AID 504607; 6,200 tested, 77% active;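 active = mean inhibition at 8 µM reaching about 37%, which flags the compound as non-specific, limit read from the data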;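 note: p53-null SaOS-2 cells with luciferase driven by a doxycycline-inducible promoter; compound on cells about two nights before reading with doxycycline added after day one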
Numbers without * were called inactive; ? = inconclusive; · = no result shown.

SMILES | UPR CHOP act | ABHD5 PLIN5 PPI | Exocytosis inh | Mdm2 MdmX PPI | XBP1 UPR activ | Mdm2 MdmX conf | FLuc counter
O=C(NC(=S)Nc1ccc(CN2CCOCC2)cc1)c1ccc(-c2ccc(Br)cc2)o1 | 2 | · | · | 39 | -4 | · | ·
CCOC(=O)c1c(C)nc2c(c1-c1ccccc1)C(=O)c1ccccc1-2 | 3 | 18 | 3 | 23 | 9 | · | ·
CCn1c(=O)c2cc(C(=O)Nc3ccccc3OC)sc2c2ccccc21 | -1 | 6 | 2 | 61* | 3 | 36 | 73*
N/C(=N\OC(=O)c1ccc2ccccc2c1)c1ccc(Br)cc1 | 1 | 1 | -4 | 62* | 1 | 47* | 96*
Nc1c(-c2ccccc2)nc2ncccn12 | · | -6 | 0 | · | · | · | ·
COc1ccc(CN(CCC(c2ccccc2)c2ccc(OC(C)C)cc2)C(=O)CCl)cc1OC (stereo not given) | -9 | 17 | 18 | 101* | -6 | 85* | 55*
Cc1c(C=O)c(C=O)c(C)n1Cc1ccccc1 | 4 | 3 | 2 | 86* | -5 | 86* | 31
C[C@H](CO)N1C[C@H](C)[C@@H](CN(C)S(=O)(=O)c2cccs2)Oc2c(NC(=O)C3CCCCC3)cccc2C1=O | 1 | -4 | 1 | -1 | -2 | · | ·
Cn1c(=O)c2[nH]c(CCCCCCCc3nc4ccccc4[nH]3)nc2n(C)c1=O | · | 2 | 22 | · | · | · | ·
O=C(CCCOc1ccc(Cl)cc1Cl)N/N=C/c1ccccc1O | 0 | -3 | 4 | 76* | 1 | 82* | 22
CC(C)[C@H](NC(=O)[C@@H]1CSCN1C(=O)OC(C)(C)C)C(=O)NCC1CCC(C(=O)O)CC1 (stereo not given in full) | 1 | 2 | -2 | 2 | 1 | · | ·
O=C(NC(Nc1ncc(S(=O)(=O)c2ccc([N+](=O)[O-])cc2)s1)(C(F)(F)F)C(F)(F)F)c1ccc(Cl)cc1 | 6 | 1 | 7 | 97* | 5 | 96* | 30
COc1ccc(-c2nn(-c3ccccc3)cc2C(=O)N2c3ccc(C)cc3C3CN(C)CCC32)cc1 (stereo not given) | 2 | 6 | 13 | 54* | -3 | 35 | 74*
CCOC(=O)Cn1c(=NC(=O)c2cccs2)sc2cc(C(=O)OC)ccc21 | 4 | -6 | 2 | -2 | 11 | · | ·
O=C(CN(c1cccc(Br)c1)S(=O)(=O)c1ccccc1)N/N=C/c1cc([N+](=O)[O-])ccc1O | -2 | 0 | 14 | 52* | -4 | 35 | ·
CN1C(=O)C2(OCCCO2)c2ccccc21 | 2 | 4 | 3 | 30 | -2 | · | ·
CCOC(=O)CCc1nn(C)c(=O)c2ccccc12 | -1 | 0 | -4 | 9 | -1 | · | ·
CCCCCCCNC(=O)C1(CC2CC(c3ccc(Cl)cc3)=NO2)CCNCC1 (stereo not given) | 4 | 16 | 4 | 100* | 5 | 69* | 25
CC(=O)Nc1ccc(NC(=O)Nc2cccc(Cl)c2)cc1 | 4 | 0 | -5 | 2 | -2 | · | ·
COc1ccc2c(c1)CCC(C)N2S(=O)(=O)c1ccc(C2CNC(=O)C2)cc1 (stereo not given) | 0 | 15 | 4 | 13 | -2 | · | ·
CC(C)(C)c1ccc(C(O)CCCN2CCC(C(O)(c3ccccc3)c3ccccc3)CC2)cc1 (stereo not given) | 32 | -3 | 24 | 99* | 11 | 88* | 42*
CC(C)(C)c1ccc(-c2noc(CCC(=O)Nc3cccnc3)n2)cc1 | -9 | -2 | 8 | 55* | -13 | 53* | 22
CCOC(=O)C1CCCN(C(=O)c2ccc3[nH]c4c(c3c2)CC(C)CC4)C1 (stereo not given) | 0 | 5 | 1 | 16 | 5 | · | ·
CC1=Nc2cc(C(=O)NCCCN3CCOCC3)ccc2Sc2c(C)ccc(C)c21 | 3 | 11 | 4 | 66* | -4 | 11 | ·
COc1ccc(CCn2c(=N)c(C(=O)NC3CCCC3)cc3c(=O)n4ccccc4nc32)cc1 | 1 | 4 | 39 | 52* | 0 | 0 | ·
Cc1cccc(NC(=S)NNC(=O)c2csc3c2CCCC3)c1 | 6 | -9 | 0 | -56 | 1 | · | ·
